Our source for the Activity and inhibition values is ChEMBL document CHEMBL1146537, “Diterpenoids from Tetraclinis articulata that inhibit various human leukocyte functions” (J Nat Prod, 2003).

A short description of series [1]: Cytotoxicity against human neutrophils up to 10 uM by MTT assay. The series is classed as cell-based. Conditions: neutrophil.
In series [2] the test system is Neutrophil. Kind of series: Inhibition of cytochalasin B and fMLP-stimulated human neutrophil degranulation assessed as inhibition of elastase release at 10 uM preincubated for 5 mins measured after 20 mins. The series is classed as functional. The procedure, abridged: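 Neutrophils (2.5×10^6/mL) preincubated 5 min with compound or vehicle, then cytochalasin B (10 μM) + fMLP (10 nM), 10 min, 37 °C. Supernatant after 1200g spin at 4 °C, 10 min, reacted with Boc-L-alanine p-nitrophenyl ester (200 μM) 20 min, 37 °C; p-nitrophenol read at 414 nm. Direct enzyme inhibition checked by 5 min compound preincubation with stimulated supernatant before substrate.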

The test system of series [3] is Neutrophil. Nature of the series: Inhibition of TPA-induced chemiluminescence response in human neutrophils at 10 uM after 7 mins. The series is classed as functional. The gist of the method: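 Neutrophils (2.5×10^6/mL) with luminol (40 μM), stimulated by TPA (1 μM); light output counted after 7 min, chosen as time of maximal production.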
The subject of series [4] is Neutrophil. Nature of the series: Inhibition of cytochalasin B and fMLP-stimulated human neutrophil degranulation assessed as inhibition of myeloperoxidase release at 10 uM preincubated for 5 mins. The series is classed as functional. The gist of the method:
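Neutrophils (2.5×10^6 cells/mL) preincubated 5 min at 37 °C with compound in ethanol (ethanol alone for controls). Then stimulated 10 min at 37 °C with cytochalasin B (10 μM) plus fMLP (10 nM).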

Regarding `C=C[C@@]1(C)CC[C@H]2[C@](O)(CC[C@H]3[C@](C)(CO)CCC[C@@]32C)C1`, the Activity entry in series [1] is “Non-toxic”. In addition, the results for the inhibition at 10 µM in the series with Neutrophil [2], in the series on Neutrophil [3] and in the series on Neutrophil [4] were 24.1%, 1.8% and 46.7%, respectively.

On to `C=C[C@@]1(C)CC[C@H]2[C@](O)(CC[C@@H]3[C@]2(C)CCC[C@@]3(C)C=O)C1`, for which the Activity result in series [1] is on record as “Non-toxic”. Moreover, the inhibition at 10 µM with Neutrophil [2] is 17.8%; with Neutrophil [3], 30.5%; in the series on Neutrophil [4], 47.8%.

Turning to `C=C[C@@]1(C)CC[C@H]2[C@](O)(CC[C@H]3[C@](C)(COC(C)=O)CCC[C@@]32C)C1`, the Activity entry in series [1] is “Non-toxic”. Also, the inhibition at 10 µM in the series with Neutrophil [2] is 33.5%; in the series with Neutrophil [3] it was 6.5%; in the series with Neutrophil [4], 55.4%.
